Source: article PMC5656813 (Arthritis & Rheumatology (Hoboken, N.j.), 2017)

Tests used:
[1] = system: patients with RA who had had an insufficient response to MTX; conditions: cited from earlier work
[2] = system: JAK‐1; conditions: cited from earlier work
[3] = Studies 1 and 2, steady‐state plasma PK of filgotinib and its major metabolite; assay type: in vivo, human; conditions: for Tmax of major metabolite, steady state: median (range)
Summary of the method: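 RA patients on stable methotrexate took oral test compound or placebo capsules for 4 weeks: 200 mg once daily or 100 mg twice daily (study 1), or 30, 75, 150 or 300 mg once daily (study 2). In a subset (12 and 15 patients), plasma parent and major metabolite were sampled predose and 1, 2, 3, 5 and 8 h after the morning dose, at week 2 or 4. Descriptive statistics were calculated by dose.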

[4] = cited from earlier work
[5] = after filgotinib 30 mg once daily, study 2, arithmetic mean (coefficient of variation)
[6] = after filgotinib 75 mg once daily, study 2, arithmetic mean
[7] = after filgotinib 100 mg twice daily, study 1, arithmetic mean (coefficient of variation)
[8] = after filgotinib 150 mg once daily, study 2, arithmetic mean (coefficient of variation)
[9] = after filgotinib 200 mg once daily, study 1, arithmetic mean (coefficient of variation)
[10] = after filgotinib 300 mg once daily, study 2, arithmetic mean (coefficient of variation)

CC[C@@H]1CN(C(=O)NCC(F)(F)F)C[C@@H]1c1cnc2cnc3[nH]ccc3n12 [ABT‐494]
effect on natural killer (NK) cells [1]: decreased | effect on hemoglobin ([1]; middle and higher doses, within 4 weeks): decline in hemoglobin

Nc1nc2cccc(-c3ccc(CN4CCS(=O)(=O)CC4)cc3)n2n1 [major metabolite]
JAK‐1 inhibition potency of metabolite, lower than filgotinib [2]: ~10 fold | dose proportionality of PK ([3]; 30–300 mg range): essentially dose proportional | AUCtau of major metabolite, steady state [3, 5]: 11.2 (52.2) μg.hour/ml | Cmax of major metabolite, steady state [3, 5]: 0.582 (48.5) μg/ml | Tmax of major metabolite, steady state ([3]; after filgotinib 30 mg once daily, study 2): 5 (1–8) hours | AUCtau of major metabolite, steady state [3, 6]: 26.0 µg·h/mL | Cmax of major metabolite, steady state [3, 6]: 1.46 µg/mL | Tmax of major metabolite, steady state ([3]; after filgotinib 75 mg once daily, study 2): 5.5 (3–8) hours | AUCtau of major metabolite, steady state [3, 7]: 33.1 (26.3) μg.hour/ml | Cmax of major metabolite, steady state [3, 7]: 3.18 (25.0) μg/ml | Tmax of major metabolite, steady state ([3]; after filgotinib 100 mg twice daily, study 1): 2 (0–5) hours | AUCtau of major metabolite, steady state [3, 8]: 75.9 (31.0) μg.hour/ml | Cmax of major metabolite, steady state [3, 8]: 3.79 (26.5) μg/ml | Tmax of major metabolite, steady state ([3]; after filgotinib 150 mg once daily, study 2): 3 (2–5) hours | AUCtau of major metabolite, steady state [3, 9]: 71.8 (31.3) μg.hour/ml | Cmax of major metabolite, steady state [3, 9]: 3.77 (23.6) μg/ml | Tmax of major metabolite, steady state ([3]; after filgotinib 200 mg once daily, study 1): 3 (1–5) hours | AUCtau of major metabolite, steady state [3, 10]: 93.9 (20.4) μg.hour/ml | Cmax of major metabolite, steady state [3, 10]: 4.62 (9.98) μg/ml | Tmax of major metabolite, steady state ([3]; after filgotinib 300 mg once daily, study 2): 3 (3–8) hours | time of dosing to attain steady state ([3]; in vivo): ≤ 4 days | exposure to major metabolite, higher than exposure to parent filgotinib ([3]; steady state, 75–300 mg dose range): 13 fold | half‐life [4]: ~24 h | overall exposure of metabolite, higher than that of filgotinib ([4]; in humans): ~15 fold
